pIC50: −log10 of the molar value. Activity calls are given as the source filed them. No cut-off for these calls is given here.
Experiments:
Histone deacetylase = test: Inhibition of HDAC in human HeLa nuclear extract using Boc-Lys(acetyl)-AMC as substrate measured after 60 mins by fluorescence assay; assay type: protein assay
HCT-116 = test: Antiproliferative activity against human HCT116 cells after 48 hrs by MTT assay; assay type: functional, cell-based; settings: HCT-116, 48 h
HepG2 [1] = test: Antiproliferative activity against human HepG2 cells after 48 hrs by MTT assay; assay type: functional, cell-based; settings: HepG2, 48 h
SMMC-7721 = test: Antiproliferative activity against human SMMC7721 cells after 48 hrs by MTT assay; assay type: functional, cell-based; settings: SMMC-7721, 48 h
LoVo = test: Antiproliferative activity against human LoVo cells after 48 hrs by MTT assay; assay type: functional, cell-based
Calf thymus DNA [2] = test: Binding affinity to calf thymus DNA assessed as decrease in maximum absorption wavelength by UV-Vis spectroscopic titration method; assay type: nucleic-acid assay; settings: Bos taurus
HepG2 [3] = test: Induction of apoptosis in human HepG2 cells at 5 uM after 48 hrs by Annexin-V FITC/propidium iodide staining based flow cytometry relative to control; assay type: functional
Method in brief: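 HepG2 cells treated for 48 h with vehicle, compound at 1.0, 2.0 or 4.0 μM, or SAHA at 5.0 μM. Cells stained with FITC-annexin V/PI and analysed by flow cytometry. Percentage of apoptotic cells reported as mean ± SD of three independent experiments; significance tested versus control.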

HepG2 [4] = test: Induction of apoptosis in human HepG2 cells assessed as increase in cleaved caspase3 expression at 5 uM after 48 hrs by Western blot analysis; assay type: functional, cell-based
Method in brief: (§1)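 Sub-confluent HepG2 cells incubated with or without compound (1.0–4.0 μM) or SAHA (5.0 μM) for 48 h. Lysates immunoblotted for Bax, Bcl-2, cleaved caspase-3 and PARP, with β-actin as internal control. Densitometric scanning gave levels relative to β-actin, as mean ± SD of three separate experiments.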

HepG2 [5] = test: Induction of apoptosis in human HepG2 cells assessed as increase in cleaved PARP expression at 5 uM after 48 hrs by Western blot analysis; assay type: functional, cell-based; method in brief: as §1
[6] = Half life in rat liver microsomes at 5 uM in presence of NADPH by LC-MS analysis
Calf thymus DNA [7] = test: Binding affinity to calf thymus DNA assessed as maximum absorption wavelength by UV-Vis spectroscopic titration method; assay type: nucleic-acid assay; settings: Bos taurus

Which IC50 (Histone deacetylase) does the source give for `CCCN(Cc1ccc(C(=O)NO)cc1)C(=O)c1cc2c([nH]c3ccccc32)c(-c2cccc(OC)c2)n1` here?
The IC50 was 0.23 µM.

And the pIC50 (HCT-116)?
Its pIC50 is 5.53.

And the pIC50 (HepG2 [1])?
Its pIC50 is 5.44.

What about the pIC50 (SMMC-7721) of the same molecule?
The pIC50 was 5.39.

And the pIC50 (LoVo)?
The pIC50 was 5.27.

For `COc1ccc(-c2nc(C(=O)N(C)Cc3ccc(C(=O)NO)cc3)cc3c2[nH]c2ccccc23)cc1`, which IC50 (Histone deacetylase) is on record?
The IC50 was 0.96 µM.

And the pIC50 (HCT-116)?
The pIC50 was 5.01.

And the pIC50 (HepG2 [1])?
Its pIC50 is 4.98.

And the pIC50 (SMMC-7721)?
Its pIC50 is less than 4.90.

And the pIC50 (LoVo)?
The pIC50 was less than 4.90.

Which Activity (Calf thymus DNA [2]) does the source give for `O=C(CCCCCCC(=O)Nc1ccccc1)NO` [VORINOSTAT] here?
Its Activity is “inactive”.

What about the Activity (HepG2 [3]) of the same molecule?
The Activity was 34.5%.

And the Activity (HepG2 [4])?
The Activity was “Active”.

And the Activity (HepG2 [5])?
The Activity was “Active”.

What about the half-life at 5 µM [6] of the same molecule?
Its half-life at 5 µM is 44 min.

Which IC50 (Histone deacetylase) does the source give for `CCCCN(Cc1ccc(C(=O)NO)cc1)C(=O)c1cc2c([nH]c3ccccc32)c(-c2ccc(OC)cc2)n1` here?
Its IC50 is 0.34 µM.

What about the pIC50 (HCT-116) of the same molecule?
Its pIC50 is 5.52.

And the pIC50 (HepG2 [1])?
The pIC50 was 5.47.

And the pIC50 (SMMC-7721)?
The pIC50 was 5.28.

And the pIC50 (LoVo)?
The pIC50 was 5.32.

What does the source list for `CCCCN(Cc1ccc(C(=O)NO)cc1)C(=O)c1cc2c([nH]c3ccccc32)c(-c2cccc(OC)c2)n1`?
IC50 (Histone deacetylase): 0.37 µM; pIC50 (HCT-116): 5.36; pIC50 (HepG2 [1]): 5.29; pIC50 (SMMC-7721): 5.24; pIC50 (LoVo): 5.12

Which IC50 (Histone deacetylase) does the source give for `CCCN(Cc1ccc(C(=O)NO)cc1)C(=O)c1cc2c([nH]c3ccccc32)c(C)n1` here?
The IC50 was 0.85 µM.

And the pIC50 (HCT-116)?
The pIC50 was 4.98.

And the pIC50 (HepG2 [1])?
Its pIC50 is 5.01.

And the pIC50 (SMMC-7721)?
The pIC50 was 4.94.

What about the pIC50 (LoVo) of the same molecule?
The pIC50 was less than 4.90.

Which results are given for `CCN(Cc1ccc(C(=O)NO)cc1)C(=O)c1cc2c([nH]c3ccccc32)c(C)n1`?
IC50 (Histone deacetylase): 1.75 µM; pIC50 (HCT-116): < 4.90; pIC50 (HepG2 [1]): < 4.90; pIC50 (SMMC-7721): < 4.90; pIC50 (LoVo): < 4.90

What does the source list for `COc1ccc2c(c1)[nH]c1c(C)nccc12` [HARMINE]?
IC50 (Histone deacetylase): > 10 µM; Activity (Calf thymus DNA [7]): 320 nm

What does the source list for `CCN(Cc1ccc(C(=O)NO)cc1)C(=O)c1cc2c([nH]c3ccccc32)c(-c2ccc(OC)cc2)n1`?
IC50 (Histone deacetylase): 0.83 µM; pIC50 (HCT-116): 5.22; pIC50 (HepG2 [1]): 5.08; pIC50 (SMMC-7721): 4.99; pIC50 (LoVo): 5.03

With `CCCCN(Cc1ccc(C(=O)NO)cc1)C(=O)c1cc2c(cn1)[nH]c1ccccc12` as the molecule, how does the IC50 (Histone deacetylase) read?
Its IC50 is 2.69 µM.

What about the pIC50 (HCT-116) of the same molecule?
Its pIC50 is less than 4.90.

And the pIC50 (HepG2 [1])?
The pIC50 was less than 4.90.

And the pIC50 (SMMC-7721)?
Its pIC50 is less than 4.90.

Which IC50 (Histone deacetylase) does the source give for `CCCN(Cc1ccc(C(=O)NO)cc1)C(=O)c1cc2c(cn1)[nH]c1ccccc12` here?
The IC50 was 2.82 µM.

And the pIC50 (HCT-116)?
Its pIC50 is less than 4.90.

And the pIC50 (HepG2 [1])?
Its pIC50 is less than 4.90.

What about the pIC50 (SMMC-7721) of the same molecule?
The pIC50 was less than 4.90.

What does the source list for `CN(Cc1ccc(C(=O)NO)cc1)C(=O)c1cc2c(cn1)[nH]c1ccccc12`?
IC50 (Histone deacetylase): 5.63 µM; pIC50 (HCT-116): < 4.90; pIC50 (HepG2 [1]): < 4.90; pIC50 (SMMC-7721): < 4.90

What does the source list for `CCN(Cc1ccc(C(=O)NO)cc1)C(=O)c1cc2c(cn1)[nH]c1ccccc12`?
IC50 (Histone deacetylase): 4.78 µM; pIC50 (HCT-116): < 4.90; pIC50 (HepG2 [1]): < 4.90; pIC50 (SMMC-7721): < 4.90

With `CCCCN(Cc1ccc(C(=O)NO)cc1)C(=O)c1cc2c([nH]c3ccccc32)c(C)n1` as the molecule, how does the IC50 (Histone deacetylase) read?
The IC50 was 0.93 µM.

What about the pIC50 (HCT-116) of the same molecule?
Its pIC50 is less than 4.90.

What about the pIC50 (HepG2 [1]) of the same molecule?
Its pIC50 is 4.93.

What about the pIC50 (SMMC-7721) of the same molecule?
Its pIC50 is less than 4.90.

What about the pIC50 (LoVo) of the same molecule?
Its pIC50 is less than 4.90.

Which IC50 (Histone deacetylase) does the source give for `Cc1nc(C(=O)N(C)Cc2ccc(C(=O)NO)cc2)cc2c1[nH]c1ccccc12` here?
The IC50 was 3.06 µM.

What about the pIC50 (HCT-116) of the same molecule?
The pIC50 was less than 4.90.

And the pIC50 (HepG2 [1])?
The pIC50 was less than 4.90.

What about the pIC50 (SMMC-7721) of the same molecule?
The pIC50 was less than 4.90.

What about the pIC50 (LoVo) of the same molecule?
Its pIC50 is less than 4.90.
